Results on nine molecules are retold here after ChEMBL document CHEMBL1157663, “Acyclic nucleoside phosphonates with 5-azacytosine base moiety substituted in C-6 position” (Bioorg Med Chem, 2010).

A short description of data set [1]: Cytotoxicity against human CEM cells. Particulars: CEM (CCRF-CEM) cells. The class given is cell-based.
In another data set the test system is HEL. Kind of data set: Cytostatic activity against HEL cells. The format is ADME, cell-based. Particulars: human.
The subject of another data set is Cowpox virus. Kind of data set: Ratio of compound EC50 to HPMP-5-azaC EC50 for Cowpox virus infected in HEL cells. The format is functional.
The test system of data set [2] is Human immunodeficiency virus 2. Kind of data set: Antiviral activity against HIV2 infected in human CEM cells. The format is functional, organism-based. The note with it: CCRF-CEM. In a few lines:
(§1)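 Retroviral assay (HIV-1, HIV-2) run in human T-lymphocyte CEM cells.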

The next data set deals with CCRF-CEM. Kind of data set: Cytostatic activity against human CEM cells. The format is cell-based.
For the next data set, the system named is Human alphaherpesvirus 1. In words: Antiviral activity against Herpes simplex virus 1 infected in HEL cells. The format is functional, organism-based. In short, it runs like this:
(§2)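 DNA-virus assay run in human embryonic lung (HEL) cell cultures.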

In the next data set the test system is Vaccinia virus. Kind of data set: Ratio of compound EC50 to HPMP-5-azaC EC50 for Vaccinia virus infected in HEL cells. The format is functional, Orthopoxvirus vaccinia.
A short description of data set [3]: Cytotoxicity against african green monkey Vero cells. The format is cell-based. Particulars: chlorocebus sabaeus.
The nature of data set [4]: Cytotoxicity against HEL cells. The format is cell-based. Particulars: human.
Data set [5] has as its system Human immunodeficiency virus 1. In words: Antiviral activity against HIV1 infected in human CEM cells. The class given is functional, organism-based. The note with it: CCRF-CEM. In a few lines:
as §1

The subject of the next data set is Human alphaherpesvirus 2. In words: Antiviral activity against Herpes simplex virus 2 infected in HEL cells. The class given is functional, organism-based. In a few lines: as §2
A further data set relates to Vero. Kind of data set: Cytostatic activity against african green monkey Vero cells. The note with it: chlorocebus sabaeus. The class given is ADME, cell-based.
For the next data set, the system named is Sindbis virus. In words: Antiviral activity against Sindbis virus infected in african green monkey Vero cells at 20 ug/ml. The format is functional, organism-based.
A further data set concerns Human alphaherpesvirus 3. In words: Antiviral activity against Varicella zoster virus infected in HEL cells. Particulars: Human alphaherpesvirus 3, HEL. The class given is functional, organism-based. In short, it runs like this: as §2
The next data set relates to Human betaherpesvirus 5. Kind of data set: Antiviral activity against Human cytomegalovirus infected in HEL cells. Particulars: Human betaherpesvirus 5, HEL. The class given is functional, organism-based. In a few lines: as §2
In a further data set the test system is Human betaherpesvirus 6. In words: Antiviral activity against Human herpesvirus 6. The class given is functional, organism-based.

Converted amounts (≈) assume the structure as drawn. The source made the active and inactive calls. The calls are words filed in the database; no cut-off is given here.

For `Nc1nc(-c2ccccc2)n(C[C@@H](CO)OCP(=O)(O)O)c(=O)n1`, the CC50 in data set [1], in data set [3] and in data set [4] was over 100 µg/mL throughout. Further, the Activity result in the data set on HEL, in the data set with CCRF-CEM and with Vero was “Non-toxic” throughout. For the same molecule, the “Ratio EC50” value with Cowpox virus and in the data set on Vaccinia virus was 50 throughout. Besides, the result (in [2]; in the data set with Human alphaherpesvirus 1; in data set [5]; in the data set on Human alphaherpesvirus 2) was inactive.
With `Cc1nc(N)nc(=O)n1C[C@@H](CO)OCP(=O)(O)O`, the CC50 in data set [1], in data set [3] and in [4] was over 100 µg/mL throughout. In addition, the Activity result in the data set on HEL, in the data set with CCRF-CEM and in the data set with Vero was “Non-toxic” each time. In addition, the “Ratio EC50” value in the data set on Cowpox virus and with Vaccinia virus was 50 each time. Further, the outcome (in [2]; with Human alphaherpesvirus 1; in data set [5]; in the data set on Human alphaherpesvirus 2) was inactive.
As to `Nc1ncnc(=O)n1C[C@@H](CO)OCP(=O)(O)O`, the CC50 in data set [1], in data set [3] and in data set [4] was over 100 µg/mL throughout. The Activity entry in the data set with HEL, in the data set with CCRF-CEM and in the data set with Vero was “Non-toxic” each time. In addition, the result (in data set [2]; in the data set with Human alphaherpesvirus 1; in [5]; with Human alphaherpesvirus 2) was inactive.
`Cc1nc(N)n(C[C@@H](CO)OCP(=O)(O)OC(C)C)c(=O)n1`: the CC50 in data set [1], in data set [3] and in data set [4] was over 100 µg/mL in each case. Also, the Activity result with HEL, in the data set on CCRF-CEM and in the data set on Vero was “Non-toxic” in each case. In addition, the outcome (in data set [2]; in the data set on Human alphaherpesvirus 1; in [5]; with Human alphaherpesvirus 2) was inactive. In the data set on Sindbis virus, the outcome was Active.
Take `CCCCCCCCCCCCCCCCOCCOP1(=O)CO[C@@H](Cn2cnc(N)nc2=O)CO1` (stereo not given in full): the EC50 (usually the concentration giving half of the maximal effect) in the data set on Human alphaherpesvirus 3 is at most 0.0008 µg/mL; with Human betaherpesvirus 5 it was at most 0.00014 µg/mL; in the data set on Human alphaherpesvirus 1 (Human alphaherpesvirus 1, HEL), 0.003 µg/mL (≈ 0.00565 µM); in the data set on Human betaherpesvirus 6 it was 0.008 µg/mL (≈ 0.0151 µM); with Human alphaherpesvirus 2 (Human alphaherpesvirus 2, HEL), 0.003 µg/mL (≈ 0.00565 µM). The CC50 in [1], in data set [3] and in data set [4] was over 100 µg/mL in each case. Also, the Activity entry in the data set on HEL, with CCRF-CEM and in the data set on Vero was “Non-toxic” each time. Besides, the outcome in data set [2] and in data set [5] was inactive.
As to `CCc1nc(N)nc(=O)n1C[C@@H](CO)OCP(=O)(O)O`, the CC50 in data set [1], in data set [3] and in data set [4] was over 100 µg/mL in each case. The Activity result with HEL, in the data set on CCRF-CEM and in the data set with Vero was “Non-toxic” each time. Also, the “Ratio EC50” value in the data set with Cowpox virus and in the data set with Vaccinia virus was 50 throughout. In addition, the result (in data set [2]; in the data set with Human alphaherpesvirus 1; in data set [5]; in the data set on Human alphaherpesvirus 2) was inactive.
In the case of `CCCCc1nc(N)nc(=O)n1C[C@@H](CO)OCP(=O)(O)O`, the CC50 in data set [1], in [3] and in [4] was over 100 µg/mL each time. The Activity result with HEL, in the data set with CCRF-CEM and with Vero was “Non-toxic” throughout. The “Ratio EC50” value with Cowpox virus and with Vaccinia virus was 50 each time. The outcome (in [2]; in the data set with Human alphaherpesvirus 1; in data set [5]; with Human alphaherpesvirus 2) was inactive.
As to `Cc1nc(N)n(C[C@@H](CO)OCP(=O)(O)O)c(=O)n1`, the CC50 in data set [1], in [3] and in [4] was over 100 µg/mL throughout. In addition, the Activity result with HEL, with CCRF-CEM and in the data set with Vero was “Non-toxic” in each case. For the same molecule, the result (in [2]; in the data set on Human alphaherpesvirus 1; in data set [5]; in the data set on Sindbis virus; in the data set with Human alphaherpesvirus 2) was inactive.
With `CCCc1nc(N)nc(=O)n1C[C@@H](CO)OCP(=O)(O)O`, the CC50 in data set [1], in data set [3] and in [4] was over 100 µg/mL each time. Besides, the Activity result in the data set with HEL, with CCRF-CEM and in the data set on Vero was “Non-toxic” each time. The “Ratio EC50” value in the data set on Cowpox virus and in the data set with Vaccinia virus was 50 each time. Also, the outcome (in [2]; in the data set with Human alphaherpesvirus 1; in [5]; in the data set with Human alphaherpesvirus 2) was inactive.
